The values below come from ChEMBL document CHEMBL3769384, “Discovery of Tetrahydropyrazolopyridine as Sphingosine 1-Phosphate Receptor 3 (S1P3)-Sparing S1P1 Agonists Active at Low Oral Doses” (J Med Chem, 2016).

As usually defined, the EC50 is the concentration at which the effect is half-maximal. One may read the fraction unbound as free concentration divided by total concentration. The IC50 is the concentration at which inhibition is half-maximal.

For series [1], the target named is Sphingosine 1-phosphate receptor 2 (Homo sapiens, UniProt O95136). Put plainly: Agonist activity at human S1P2 receptor expressed in Saccharomyces cerevisiae after 24 hrs by reporter gene assay. The essentials: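 S. cerevisiae with integrated S1P2 under the GPD promoter, seeded at 0.02 OD600 in histidine-free minimal medium with 5 mM 3-aminotriazole and 100 µM fluorescein-di-(β-D-glucopyranoside). Agonist-driven growth was read as fluorescein fluorescence (ex 485/em 535 nm) after 24 h at 30°C.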
Sphingosine 1-phosphate receptor 2, sequence (O95136 whole entry): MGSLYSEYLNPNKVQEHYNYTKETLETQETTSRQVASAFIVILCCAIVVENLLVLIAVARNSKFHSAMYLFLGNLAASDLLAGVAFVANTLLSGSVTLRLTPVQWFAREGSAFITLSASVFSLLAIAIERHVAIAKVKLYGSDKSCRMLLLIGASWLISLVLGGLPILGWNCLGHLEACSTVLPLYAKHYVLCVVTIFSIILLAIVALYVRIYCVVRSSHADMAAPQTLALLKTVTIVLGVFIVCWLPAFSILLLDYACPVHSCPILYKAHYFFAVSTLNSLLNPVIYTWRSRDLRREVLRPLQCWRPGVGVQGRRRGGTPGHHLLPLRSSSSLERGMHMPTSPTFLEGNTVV

A short description of series [2]: Fraction unbound in CD rat blood after 4 hrs by LC-MS/MS analysis. The format is ADME, tissue-based. The essentials:
(§1)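 Fresh blood (CD rat, CD1 mouse, Beagle dog, single human donor) spiked at 1000 ng/mL and dialysed against PBS by rapid equilibrium dialysis for 4 h at 37°C. Matrix-matched LC-MS/MS; unbound fraction taken from the buffer/blood peak area ratio.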

A further series deals with Cytochrome P450 2C9 (Homo sapiens, UniProt P11712). Put plainly: Inhibition of CYP2C9 (unknown origin) coexpressed in Escherichia coli with human NADPH reductase using 7-methoxy-4-trifluoromethylcoumarin-3-acetic acid as substrate after 10 mins by fluorescence assay. The format is ADME. The essentials: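 Recombinant CYP co-expressed in E. coli with human NADPH reductase, incubated with an isoform-specific pro-fluorescent substrate and compound (nine concentrations, 0.1-100 µM) plus a 0.2 mM NADPH regenerating system for 10 min at 37°C. Fluorescent metabolite formation was monitored.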
Cytochrome P450 2C9, sequence (P11712 whole entry, canonical isoform): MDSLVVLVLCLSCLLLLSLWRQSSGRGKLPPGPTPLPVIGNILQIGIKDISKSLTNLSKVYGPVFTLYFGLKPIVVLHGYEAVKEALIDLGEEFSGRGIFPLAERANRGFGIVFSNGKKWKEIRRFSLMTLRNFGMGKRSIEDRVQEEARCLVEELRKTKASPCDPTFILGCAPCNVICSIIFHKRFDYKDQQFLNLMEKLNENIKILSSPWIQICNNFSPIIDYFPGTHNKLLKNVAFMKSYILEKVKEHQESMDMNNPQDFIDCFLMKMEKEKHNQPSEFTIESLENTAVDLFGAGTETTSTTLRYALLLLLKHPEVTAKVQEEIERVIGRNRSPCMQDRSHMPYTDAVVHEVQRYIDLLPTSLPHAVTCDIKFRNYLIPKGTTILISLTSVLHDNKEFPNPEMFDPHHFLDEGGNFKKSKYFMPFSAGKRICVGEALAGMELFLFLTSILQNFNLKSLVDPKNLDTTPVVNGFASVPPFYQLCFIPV

Series [3] can be described thus: Fraction unbound in CD1 mouse blood after 4 hrs by LC-MS/MS analysis. In kind it is ADME, tissue-based. An outline of the steps:
as §1

For the next series, the target named is Cytochrome P450 3A4 (Homo sapiens, UniProt P08684). Put plainly: Inhibition of human CYP3A4 coexpressed in Escherichia coli with human NADPH reductase using nifedipine as substrate at 0.1 to 100 uM by fluorescence assay. In kind it is ADME. Particulars: TDE = time-dependent effect.
Cytochrome P450 3A4, sequence (P08684 whole entry): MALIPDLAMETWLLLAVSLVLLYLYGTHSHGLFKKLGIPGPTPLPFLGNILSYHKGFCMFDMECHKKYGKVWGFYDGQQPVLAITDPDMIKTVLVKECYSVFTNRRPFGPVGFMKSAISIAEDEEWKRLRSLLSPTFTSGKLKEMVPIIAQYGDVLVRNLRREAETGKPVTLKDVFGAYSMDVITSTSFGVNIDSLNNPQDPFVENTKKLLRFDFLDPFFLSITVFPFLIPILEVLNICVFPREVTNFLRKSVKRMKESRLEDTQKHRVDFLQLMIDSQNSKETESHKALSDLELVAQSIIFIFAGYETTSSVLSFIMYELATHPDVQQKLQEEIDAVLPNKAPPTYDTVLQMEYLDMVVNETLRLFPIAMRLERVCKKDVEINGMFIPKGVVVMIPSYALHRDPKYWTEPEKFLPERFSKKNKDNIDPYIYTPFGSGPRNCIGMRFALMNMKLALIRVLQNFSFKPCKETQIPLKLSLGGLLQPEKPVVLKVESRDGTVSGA
Series [4] can be described thus: Fraction unbound in beagle dog blood after 4 hrs by LC-MS/MS analysis. In kind it is ADME, tissue-based, Canis lupus familiaris. The essentials: as §1
Series [5] addresses T1, Sphingosine 1-phosphate receptor 4 (Homo sapiens, UniProt O95977).
T1 sequence (O95977 whole entry): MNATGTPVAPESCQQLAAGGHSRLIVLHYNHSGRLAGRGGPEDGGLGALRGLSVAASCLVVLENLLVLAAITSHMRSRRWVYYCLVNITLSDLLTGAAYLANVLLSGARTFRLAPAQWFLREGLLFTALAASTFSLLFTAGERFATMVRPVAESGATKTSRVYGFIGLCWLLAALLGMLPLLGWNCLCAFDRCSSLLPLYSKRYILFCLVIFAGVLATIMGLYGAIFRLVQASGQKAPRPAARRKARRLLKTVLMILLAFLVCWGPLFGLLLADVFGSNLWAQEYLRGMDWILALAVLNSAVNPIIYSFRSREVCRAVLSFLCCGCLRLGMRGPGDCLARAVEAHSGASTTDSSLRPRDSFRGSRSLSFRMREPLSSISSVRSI
In words: Agonist activity at human S1P4 receptor expressed in CHO-K1 cells by aequorin calcium accumulation assay. The format is functional, cell-based. The essentials: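 CHO-K1 aequorin lines revived in DMEM F12 with 10% charcoal-stripped FBS, recovered 30 min at 37°C, then loaded 18-24 h at room temperature in the dark with 5 µM coelenterazine at 2.5x10^6 cells/mL. Cells were added at 1x10^5/well to compound, and flash luminescence was recorded immediately.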

The target in series [6] is Sphingosine 1-phosphate receptor 1 (Homo sapiens, UniProt P21453). Put plainly: Agonist activity at human S1P1 receptor expressed in RH7777 cells by [35S]GTP-gammaS accumulation assay. The format is cell-based. The essentials: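 RH7777 S1P1 membranes (1.5 µg/well) precoupled 30 min on ice to WGA SPA beads in 20 mM HEPES, 10 mM MgCl2, 100 mM NaCl, pH 7.4, with 10 µM GDP and 90 µg/mL saponin (final). 0.5 nM [35S]GTPγS final added to compound; plates read immediately by scintillation proximity.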
Sphingosine 1-phosphate receptor 1, sequence (P21453 whole entry): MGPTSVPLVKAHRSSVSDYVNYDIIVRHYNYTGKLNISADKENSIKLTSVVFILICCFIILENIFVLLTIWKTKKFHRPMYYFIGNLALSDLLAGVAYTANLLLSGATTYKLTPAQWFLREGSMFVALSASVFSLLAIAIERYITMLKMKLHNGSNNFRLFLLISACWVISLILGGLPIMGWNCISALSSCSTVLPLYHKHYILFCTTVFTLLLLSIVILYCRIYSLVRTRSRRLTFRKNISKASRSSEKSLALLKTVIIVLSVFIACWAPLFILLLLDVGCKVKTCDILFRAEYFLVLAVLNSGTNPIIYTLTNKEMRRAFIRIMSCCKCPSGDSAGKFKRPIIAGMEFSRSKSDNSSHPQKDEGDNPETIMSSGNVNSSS
On the technique in general: GTPγS resists hydrolysis and so accumulates on activated G proteins.

Another series relates to Hepatocyte. Put plainly: Intrinsic clearance in human hepatocytes at 0.5 uM after 2 hrs by LC-MS/MS analysis. In kind it is ADME, cell-based. An outline of the steps:
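Compound at 0.5 µM incubated with pooled cryopreserved hepatocytes (0.7 million cells/mL) in Williams Medium E at 37°C under CO2/O2. Supernatants analysed by LC-MS/MS. CLi was derived from a first-order rate constant, scaled with 1.2x10^8 cells/g liver (human, rat, mouse) or 2.4x10^8 cells/g liver (dog).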

For `Cc1c2c(nn1-c1nnc(-c3ccc(OC(C)C)c(Cl)c3)s1)CCN(CCC(=O)O)C2`, the EC50 is above 31.6 µM in series [1], above 39.8 µM in [5] and 0.00631 µM in series [6]. The free fraction (fraction unbound) at 4 h in series [2] is 0.014; in series [3], 0.011; in [4] it was 0.011. In addition, the IC50 against Cytochrome P450 2C9 is above 50 µM. Moreover, the “inhibition (INH)” value against Cytochrome P450 3A4 was “tde”. Further, the CLH in the series on Hepatocyte amounted to 1.8 mL/min/g.
